Reference: ChEMBL document CHEMBL1153413, “Pyranonaphthoquinone lactones: a new class of AKT selective kinase inhibitors alkylate a regulatory loop cysteine” (J Med Chem, 2009)
Each block holds one molecule with its values, some of them ahead of it. Activity calls are given as the source filed them. The calls are words filed in the database; no cut-off is given here.

Columns and labels:
[1] = biological target: T1, RAC-alpha serine/threonine-protein kinase (Homo sapiens, UniProt P31749); assay: Inhibition of AKT
T1 sequence (P31749 whole entry): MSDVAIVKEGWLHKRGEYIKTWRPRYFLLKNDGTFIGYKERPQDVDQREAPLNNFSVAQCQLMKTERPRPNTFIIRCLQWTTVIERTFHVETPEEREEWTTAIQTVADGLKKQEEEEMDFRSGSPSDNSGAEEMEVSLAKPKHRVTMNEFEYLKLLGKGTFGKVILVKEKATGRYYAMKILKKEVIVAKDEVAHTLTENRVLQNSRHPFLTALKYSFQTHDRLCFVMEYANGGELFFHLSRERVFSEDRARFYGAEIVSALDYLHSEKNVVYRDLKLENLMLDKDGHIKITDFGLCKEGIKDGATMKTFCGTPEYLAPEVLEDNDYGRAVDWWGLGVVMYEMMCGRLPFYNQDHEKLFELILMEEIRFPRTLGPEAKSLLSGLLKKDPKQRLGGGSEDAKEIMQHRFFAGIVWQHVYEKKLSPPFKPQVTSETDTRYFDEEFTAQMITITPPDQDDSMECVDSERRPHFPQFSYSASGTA

[2] = Cytotoxicity against human MDA468 cells expressing AKT; type: functional, cell-based, MDA-MB-468
[3] = biological target: T1, RAC-alpha serine/threonine-protein kinase; assay: Inhibition of AKT at < 10 uM
[4] = biological target: RAC-alpha serine/threonine-protein kinase (Homo sapiens, UniProt P31749, C310A); assay: Inhibition of AKT C310A mutant
[5] = biological target: RAC-alpha serine/threonine-protein kinase (Homo sapiens, UniProt P31749, C296A); assay: Inhibition of AKT C296A mutant
[6] = test system: RAC-alpha serine/threonine-protein kinase (Homo sapiens), P31749 [C296A,C310A]; assay: Inhibition of AKT C296A/C310A mutant up to 40 uM
[7] = biological target: Tyrosine-protein kinase ABL1 (Homo sapiens) (UniProt P00519); assay: Inhibition of ABL1 at 1 uM
Method in brief: (§1)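 Single-concentration (1 µM) selectivity screen run as an outsourced commercial panel of 45 kinases.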

[8] = biological target: T1, RAC-alpha serine/threonine-protein kinase; assay: Inhibition of AKT1 at 1 uM; method in brief: as §1
[9] = biological target: RAC-beta serine/threonine-protein kinase (Homo sapiens) (UniProt P31751); assay: Inhibition of AKT2 at 1 uM; method in brief: as §1
[10] = biological target: Tyrosine-protein kinase BTK (Homo sapiens) (UniProt Q06187); assay: Inhibition of BTK at 1 uM; method in brief: as §1
Sequence of Tyrosine-protein kinase BTK (Homo sapiens) (Q06187 whole entry): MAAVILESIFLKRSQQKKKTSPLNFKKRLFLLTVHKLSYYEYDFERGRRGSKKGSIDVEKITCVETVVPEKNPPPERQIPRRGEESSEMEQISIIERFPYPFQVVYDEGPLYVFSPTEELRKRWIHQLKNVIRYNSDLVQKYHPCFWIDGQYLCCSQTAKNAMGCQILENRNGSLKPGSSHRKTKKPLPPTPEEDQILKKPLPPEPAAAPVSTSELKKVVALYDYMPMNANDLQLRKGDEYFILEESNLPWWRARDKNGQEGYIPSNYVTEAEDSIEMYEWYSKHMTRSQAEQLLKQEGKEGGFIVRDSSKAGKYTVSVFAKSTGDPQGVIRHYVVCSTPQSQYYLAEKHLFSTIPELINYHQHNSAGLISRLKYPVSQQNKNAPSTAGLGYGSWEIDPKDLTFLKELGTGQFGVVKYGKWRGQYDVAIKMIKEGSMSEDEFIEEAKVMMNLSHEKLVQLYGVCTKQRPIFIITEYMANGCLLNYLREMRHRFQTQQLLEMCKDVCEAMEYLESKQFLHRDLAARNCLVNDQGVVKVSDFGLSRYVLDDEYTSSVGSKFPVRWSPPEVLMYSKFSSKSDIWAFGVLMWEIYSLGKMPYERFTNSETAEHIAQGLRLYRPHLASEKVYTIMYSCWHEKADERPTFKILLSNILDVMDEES

[11] = biological target: Cyclin-dependent kinase 1/cyclin B1 (Homo sapiens) (UniProt P06493+P14635); assay: Inhibition of CDK1/cyclin B at 1 uM; type: protein-complex assay; method in brief: as §1
[12] = biological target: Cyclin-dependent kinase 2 (Homo sapiens) (UniProt P24941); assay: Inhibition of CDK2/cyclin A at 1 uM; method in brief: as §1
[13] = biological target: Serine/threonine-protein kinase Chk1 (Homo sapiens) (UniProt O14757); assay: Inhibition of CHEK1 at 1 uM; method in brief: as §1
[14] = biological target: Macrophage colony-stimulating factor 1 receptor (Homo sapiens) (UniProt P07333); assay: Inhibition of CSF1R at 1 uM; method in brief: as §1
[15] = biological target: Tyrosine-protein kinase CSK (Homo sapiens) (UniProt P41240); assay: Inhibition of CSK at 1 uM; method in brief: as §1
[16] = biological target: Epidermal growth factor receptor (Homo sapiens) (UniProt P00533); assay: Inhibition of EGFR at 1 uM; method in brief: as §1
[17] = biological target: Receptor tyrosine-protein kinase erbB-4 (Homo sapiens) (UniProt Q15303); assay: Inhibition of ERBB4 at 1 uM; method in brief: as §1
[18] = biological target: Fibroblast growth factor receptor 1 (Homo sapiens) (UniProt P11362); assay: Inhibition of FGFR1 at 1 uM; method in brief: as §1
[19] = biological target: Vascular endothelial growth factor receptor 1 (Homo sapiens) (UniProt P17948); assay: Inhibition of FLT1 at 1 uM; method in brief: as §1
[20] = biological target: Receptor-type tyrosine-protein kinase FLT3 (Homo sapiens) (UniProt P36888); assay: Inhibition of FLT3 at 1 uM; method in brief: as §1
[21] = biological target: Tyrosine-protein kinase Fyn (Homo sapiens) (UniProt P06241); assay: Inhibition of FYN at 1 uM; method in brief: as §1
Sequence of Tyrosine-protein kinase Fyn (Homo sapiens) (P06241 2-537 limits assumed): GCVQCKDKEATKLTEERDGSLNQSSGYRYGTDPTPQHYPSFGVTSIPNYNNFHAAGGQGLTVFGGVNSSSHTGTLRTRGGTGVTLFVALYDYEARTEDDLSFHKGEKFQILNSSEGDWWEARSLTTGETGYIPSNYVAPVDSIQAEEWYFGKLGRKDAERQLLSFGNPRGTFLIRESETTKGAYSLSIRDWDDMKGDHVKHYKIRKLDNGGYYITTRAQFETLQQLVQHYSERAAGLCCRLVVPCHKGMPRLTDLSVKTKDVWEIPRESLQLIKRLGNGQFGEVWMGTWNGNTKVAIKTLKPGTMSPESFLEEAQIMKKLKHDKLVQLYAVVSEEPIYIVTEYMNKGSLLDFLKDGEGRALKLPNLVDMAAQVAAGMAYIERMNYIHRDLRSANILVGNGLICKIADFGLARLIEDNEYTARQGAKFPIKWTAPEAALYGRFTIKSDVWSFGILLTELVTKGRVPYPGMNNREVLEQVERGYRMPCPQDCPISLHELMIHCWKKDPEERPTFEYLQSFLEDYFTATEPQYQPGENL

[22] = biological target: Insulin-like growth factor 1 receptor (Homo sapiens) (UniProt P08069); assay: Inhibition of IGF1R at 1 uM; method in brief: as §1
Sequence of Insulin-like growth factor 1 receptor (Homo sapiens) (P08069 31-736 limits assumed): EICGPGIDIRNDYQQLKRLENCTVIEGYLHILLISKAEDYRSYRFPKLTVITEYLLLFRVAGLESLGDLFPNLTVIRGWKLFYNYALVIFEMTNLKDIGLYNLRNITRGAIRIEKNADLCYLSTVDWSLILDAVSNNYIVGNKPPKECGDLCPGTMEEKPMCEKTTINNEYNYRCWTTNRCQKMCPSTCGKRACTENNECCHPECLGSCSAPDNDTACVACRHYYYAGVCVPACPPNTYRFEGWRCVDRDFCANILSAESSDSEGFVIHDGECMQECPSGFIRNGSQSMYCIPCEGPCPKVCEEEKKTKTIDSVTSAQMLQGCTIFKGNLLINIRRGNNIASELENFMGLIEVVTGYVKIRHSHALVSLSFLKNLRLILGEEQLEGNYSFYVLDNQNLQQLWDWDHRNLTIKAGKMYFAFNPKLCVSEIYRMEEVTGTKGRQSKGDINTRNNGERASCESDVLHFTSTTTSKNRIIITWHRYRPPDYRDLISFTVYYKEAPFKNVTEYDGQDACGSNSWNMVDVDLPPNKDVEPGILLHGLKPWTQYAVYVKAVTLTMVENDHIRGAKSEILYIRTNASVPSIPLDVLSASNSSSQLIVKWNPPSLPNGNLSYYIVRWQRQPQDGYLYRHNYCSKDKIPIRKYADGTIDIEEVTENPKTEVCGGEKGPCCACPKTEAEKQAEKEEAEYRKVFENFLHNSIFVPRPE
Sequence of Insulin-like growth factor 1 receptor (Homo sapiens) (P08069 741-1367 limits assumed): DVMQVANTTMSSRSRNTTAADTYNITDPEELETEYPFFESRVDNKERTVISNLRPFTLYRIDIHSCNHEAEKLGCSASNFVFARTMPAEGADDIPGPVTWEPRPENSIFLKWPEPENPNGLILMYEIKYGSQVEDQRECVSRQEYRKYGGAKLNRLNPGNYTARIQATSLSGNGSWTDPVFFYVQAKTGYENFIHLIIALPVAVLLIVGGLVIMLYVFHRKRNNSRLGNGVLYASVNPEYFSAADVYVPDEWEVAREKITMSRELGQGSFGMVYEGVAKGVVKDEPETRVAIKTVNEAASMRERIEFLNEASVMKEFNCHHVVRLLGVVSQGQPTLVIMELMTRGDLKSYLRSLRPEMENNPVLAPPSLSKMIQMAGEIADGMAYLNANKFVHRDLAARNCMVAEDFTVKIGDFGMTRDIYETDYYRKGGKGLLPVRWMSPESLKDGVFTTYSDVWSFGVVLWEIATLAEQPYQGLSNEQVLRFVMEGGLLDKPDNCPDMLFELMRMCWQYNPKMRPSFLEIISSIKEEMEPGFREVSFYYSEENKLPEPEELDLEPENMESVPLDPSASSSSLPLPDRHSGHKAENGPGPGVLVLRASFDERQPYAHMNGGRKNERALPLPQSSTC

[23] = biological target: Inhibitor of nuclear factor kappa-B kinase subunit beta (Homo sapiens) (UniProt O14920); assay: Inhibition of IKBKB at 1 uM; method in brief: as §1
[24] = biological target: Insulin receptor (Homo sapiens) (UniProt P06213); assay: Inhibition of INSR at 1 uM; method in brief: as §1
[25] = biological target: Vascular endothelial growth factor receptor 2 (Homo sapiens) (UniProt P35968); assay: Inhibition of KDR at 1 uM; method in brief: as §1
[26] = biological target: Tyrosine-protein kinase Lck (Homo sapiens) (UniProt P06239); assay: Inhibition of LCK at 1 uM; method in brief: as §1
Sequence of Tyrosine-protein kinase Lck (Homo sapiens) (P06239 2-509 limits assumed): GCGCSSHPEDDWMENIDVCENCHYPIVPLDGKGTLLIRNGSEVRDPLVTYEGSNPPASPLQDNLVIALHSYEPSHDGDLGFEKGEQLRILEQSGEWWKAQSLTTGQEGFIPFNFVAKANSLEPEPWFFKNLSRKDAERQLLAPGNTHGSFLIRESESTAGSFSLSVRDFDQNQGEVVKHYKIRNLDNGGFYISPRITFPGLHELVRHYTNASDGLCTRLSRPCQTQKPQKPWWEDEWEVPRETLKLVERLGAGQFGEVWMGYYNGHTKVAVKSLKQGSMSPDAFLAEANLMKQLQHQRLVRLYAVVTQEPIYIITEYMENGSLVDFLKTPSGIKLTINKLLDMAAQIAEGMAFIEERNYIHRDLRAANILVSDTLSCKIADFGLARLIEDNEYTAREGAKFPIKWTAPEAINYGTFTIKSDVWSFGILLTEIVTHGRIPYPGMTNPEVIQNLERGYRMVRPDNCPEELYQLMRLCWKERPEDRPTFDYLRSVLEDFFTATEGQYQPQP

[27] = biological target: Dual specificity mitogen-activated protein kinase kinase 1 (Homo sapiens) (UniProt Q02750); assay: Inhibition of MAP2K1 at 1 uM; method in brief: as §1
[28] = biological target: Mitogen-activated protein kinase kinase kinase kinase 5 (Homo sapiens) (UniProt Q9Y4K4); assay: Inhibition of MAP4K5 at 1 uM; method in brief: as §1
[29] = biological target: Mitogen-activated protein kinase 1 (Homo sapiens) (UniProt P28482); assay: Inhibition of MAPK1 at 1 uM; method in brief: as §1
Sequence of Mitogen-activated protein kinase 1 (Homo sapiens) (P28482 whole entry): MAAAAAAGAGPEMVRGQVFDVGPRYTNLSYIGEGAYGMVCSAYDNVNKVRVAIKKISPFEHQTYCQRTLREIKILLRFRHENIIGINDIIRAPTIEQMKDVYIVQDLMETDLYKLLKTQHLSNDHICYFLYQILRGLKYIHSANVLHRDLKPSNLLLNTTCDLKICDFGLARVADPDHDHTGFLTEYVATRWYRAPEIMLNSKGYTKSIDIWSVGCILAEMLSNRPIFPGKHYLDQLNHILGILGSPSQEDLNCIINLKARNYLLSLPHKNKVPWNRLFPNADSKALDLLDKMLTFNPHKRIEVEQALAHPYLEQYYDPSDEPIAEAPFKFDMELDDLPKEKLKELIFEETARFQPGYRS

[30] = biological target: Mitogen-activated protein kinase 14 (Homo sapiens) (UniProt Q16539); assay: Inhibition of MAPK14 at 1 uM; method in brief: as §1
[31] = biological target: Mitogen-activated protein kinase 3 (Homo sapiens) (UniProt P27361); assay: Inhibition of MAPK3 at 1 uM; method in brief: as §1
[32] = biological target: Hepatocyte growth factor receptor (Homo sapiens) (UniProt P08581); assay: Inhibition of MET at 1 uM; method in brief: as §1
[33] = biological target: Serine/threonine-protein kinase Nek2 (Homo sapiens) (UniProt P51955); assay: Inhibition of NEK2 at 1 uM; method in brief: as §1
[34] = biological target: High affinity nerve growth factor receptor (Homo sapiens) (UniProt P04629); assay: Inhibition of NTRK1 at 1 uM; method in brief: as §1
[35] = biological target: Platelet-derived growth factor receptor alpha (Homo sapiens) (UniProt P16234); assay: Inhibition of PDGFRA at 1 uM; method in brief: as §1
[36] = biological target: Platelet-derived growth factor receptor beta (Homo sapiens) (UniProt P09619); assay: Inhibition of PDGFRB at 1 uM; method in brief: as §1
[37] = biological target: Serine/threonine-protein kinase PLK1 (Homo sapiens) (UniProt P53350); assay: Inhibition of PLK1 at 1 uM; method in brief: as §1
[38] = biological target: cAMP-dependent protein kinase catalytic subunit alpha (Homo sapiens) (UniProt P17612); assay: Inhibition of PRKACA at 1 uM; method in brief: as §1
[39] = biological target: Protein kinase C alpha type (Homo sapiens) (UniProt P17252); assay: Inhibition of PRKCA at 1 uM; method in brief: as §1
[40] = biological target: Protein kinase C theta type (Homo sapiens) (UniProt Q04759); assay: Inhibition of PRKCQ at 1 uM; method in brief: as §1
[41] = biological target: Focal adhesion kinase 1 (Homo sapiens) (UniProt Q05397); assay: Inhibition of PTK2 at 1 uM; method in brief: as §1
Sequence of Focal adhesion kinase 1 (Homo sapiens) (Q05397 2-1052 limits assumed): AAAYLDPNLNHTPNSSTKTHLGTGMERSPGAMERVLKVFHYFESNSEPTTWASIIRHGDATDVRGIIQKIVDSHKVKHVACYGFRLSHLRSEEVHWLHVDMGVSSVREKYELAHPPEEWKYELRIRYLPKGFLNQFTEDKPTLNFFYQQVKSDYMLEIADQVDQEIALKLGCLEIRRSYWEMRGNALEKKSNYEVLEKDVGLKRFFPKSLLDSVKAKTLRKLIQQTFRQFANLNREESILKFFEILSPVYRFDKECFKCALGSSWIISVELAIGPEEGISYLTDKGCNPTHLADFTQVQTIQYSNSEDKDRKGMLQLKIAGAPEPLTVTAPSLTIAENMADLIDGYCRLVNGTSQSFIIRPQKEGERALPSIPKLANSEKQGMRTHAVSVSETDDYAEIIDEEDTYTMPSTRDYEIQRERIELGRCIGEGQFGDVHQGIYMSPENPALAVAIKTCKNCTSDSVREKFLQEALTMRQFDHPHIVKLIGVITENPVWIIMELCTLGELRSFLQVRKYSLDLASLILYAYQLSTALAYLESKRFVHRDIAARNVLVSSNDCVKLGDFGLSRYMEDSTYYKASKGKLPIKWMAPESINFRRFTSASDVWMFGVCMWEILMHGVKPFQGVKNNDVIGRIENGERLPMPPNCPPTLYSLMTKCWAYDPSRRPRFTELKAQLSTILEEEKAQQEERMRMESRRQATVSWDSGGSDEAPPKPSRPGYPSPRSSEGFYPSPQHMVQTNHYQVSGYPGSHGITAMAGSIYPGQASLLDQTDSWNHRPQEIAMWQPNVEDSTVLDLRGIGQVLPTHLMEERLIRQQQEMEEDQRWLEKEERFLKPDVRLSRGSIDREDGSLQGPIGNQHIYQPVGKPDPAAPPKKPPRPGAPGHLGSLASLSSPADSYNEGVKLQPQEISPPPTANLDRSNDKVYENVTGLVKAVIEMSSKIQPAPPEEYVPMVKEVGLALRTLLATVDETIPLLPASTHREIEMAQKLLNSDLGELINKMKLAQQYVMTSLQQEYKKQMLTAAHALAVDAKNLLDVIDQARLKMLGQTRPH

[42] = biological target: Rho-associated protein kinase 1 (Homo sapiens) (UniProt Q13464); assay: Inhibition of ROCK1 at 1 uM; method in brief: as §1
[43] = biological target: Ribosomal protein S6 kinase beta-1 (Homo sapiens) (UniProt P23443); assay: Inhibition of RPS6KB1 at 1 uM; method in brief: as §1
[44] = biological target: Serine/threonine-protein kinase Sgk1 (Homo sapiens) (UniProt O00141); assay: Inhibition of SGK at 1 uM; method in brief: as §1
[45] = biological target: Proto-oncogene tyrosine-protein kinase Src (Homo sapiens) (UniProt P12931); assay: Inhibition of SRC at 1 uM; method in brief: as §1
[46] = biological target: Aurora kinase A (Homo sapiens) (UniProt O14965); assay: Inhibition of STK6 at 1 uM; method in brief: as §1
[47] = biological target: Tyrosine-protein kinase SYK (Homo sapiens) (UniProt P43405); assay: Inhibition of SYK at 1 uM; method in brief: as §1
[48] = biological target: Tyrosine-protein kinase Yes (Homo sapiens) (UniProt P07947); assay: Inhibition of YES1 at 1 uM; method in brief: as §1
[49] = biological target: Ephrin type-A receptor 1 (Homo sapiens) (UniProt P21709); assay: Inhibition of EPHA1 at 1 uM; method in brief: as §1
[50] = biological target: Tyrosine-protein kinase Lyn (Homo sapiens) (UniProt P07948); assay: Inhibition of LYN A at 1 uM; method in brief: as §1

- IC50 [1]: 497 nM
Compound: CCC[C@H]1O[C@@H]2CC(=O)O[C@@H]2C2=C1C(=O)c1c(OC)cccc1C2=O
- IC50 ([2]; Homo sapiens, MDA-MB-468): 1110 nM

- Activity [3]: inactive
Compound: CCOC(=O)C[C@@H]1CC2=C(C(=O)c3ccccc3C2=O)[C@H](c2cccc(O)c2)O1 (racemic)

- IC50 [1]: 424 nM
Compound: CCC[C@H]1O[C@H](CC(=O)O)CC2=C1C(=O)c1c(O)cccc1C2=O [DEOXYFRENOLICIN]
- IC50 ([2]; Homo sapiens, MDA-MB-468): 330 nM

- Activity [3]: inactive
Compound: CCOC(=O)C[C@@H]1CC2=C(C(=O)c3ccccc3C2=O)[C@@H](c2ccsc2)O1 (stereo in doubt; (+))

Compound: C[C@H]1O[C@@H]2CC(=O)O[C@@H]2C2=C1C(=O)c1c(ccc([C@H]3C[C@@H](N(C)C)[C@H](O)[C@@H](C)O3)c1O)C2=O [LACTOQUINOMYCIN]
- IC50 [1]: 149 nM
- IC50 ([2]; Homo sapiens, MDA-MB-468): 50 nM
- IC50 [4]: 38500 nM
- IC50 [5]: 30400 nM
- Activity [6]: inactive
- inhibition [7]: 0%
- inhibition [8]: 92%
- inhibition [9]: 99%
- inhibition [10]: 1%
- inhibition [11]: 2%
- inhibition [12]: 0%
- inhibition [13]: 10%
- inhibition [14]: 6%
- inhibition [15]: 0%
- inhibition [16]: 26%
- inhibition [17]: 5%
- inhibition [18]: 38%
- inhibition [19]: 29%
- inhibition [20]: 4%
- inhibition [21]: 17%
- inhibition [22]: 2%
- inhibition [23]: 41%
- inhibition [24]: 1%
- inhibition [25]: 21%
- inhibition [26]: 0%
- inhibition [27]: 0%
- inhibition [28]: 34%
- inhibition [29]: 6%
- inhibition [30]: 49%
- inhibition [31]: 7%
- inhibition [32]: 14%
- inhibition [33]: 0%
- inhibition [34]: 14%
- inhibition [35]: 15%
- inhibition [36]: 32%
- inhibition [37]: 0%
- inhibition [38]: 0%
- inhibition [39]: 16%
- inhibition [40]: 22%
- inhibition [41]: 12%
- inhibition [42]: 1%
- inhibition [43]: 16%
- inhibition [44]: 20%
- inhibition [45]: 0%
- inhibition [46]: 17%
- inhibition [47]: 2%
- inhibition [48]: 14%
- inhibition [49]: 8%
- inhibition [50]: 3%

- IC50 [1]: 72 nM
Compound: O=C1C[C@H]2O[C@H](COCc3ccccc3)C3=C(C(=O)c4ccccc4C3=O)[C@H]2O1 (racemic)
- IC50 ([2]; Homo sapiens, MDA-MB-468): 1000 nM

- Activity [3]: inactive
Compound: CCC[C@H]1O[C@H](CC(=O)OCC)CC2=C1C(=O)c1ccccc1C2=O (racemic)

- IC50 [1]: 150 nM
Compound: C[C@H]1O[C@@H]2CC(=O)O[C@@H]2C2=C1C(=O)c1ccccc1C2=O
- IC50 ([2]; Homo sapiens, MDA-MB-468): 480 nM

- Activity [3]: inactive
Compound: CCOC(=O)C[C@@H]1CC2=C(C(=O)c3ccccc3C2=O)[C@@H](c2cccs2)O1

- Activity [3]: inactive
Compound: CCOC(=O)C[C@@H]1CC2=C(C(=O)c3ccccc3C2=O)[C@@H](C)O1

- Activity [3]: inactive
Compound: CCC[C@@H]1O[C@H](CC(=O)OCC)CC2=C1C(=O)c1ccccc1C2=O (racemic)

- IC50 [1]: 80 nM
Compound: O=C1C[C@H]2O[C@@H](c3ccc(O)cc3)C3=C(C(=O)c4ccccc4C3=O)[C@H]2O1 (racemic)
- IC50 ([2]; Homo sapiens, MDA-MB-468): 550 nM

- IC50 [1]: 44 nM
Compound: O=C1C[C@H]2OCC3=C(C(=O)c4ccccc4C3=O)[C@H]2O1
- IC50 ([2]; Homo sapiens, MDA-MB-468): 800 nM

- IC50 [1]: 99 nM
Compound: O=C1C[C@H]2O[C@H](c3ccsc3)C3=C(C(=O)c4ccccc4C3=O)[C@H]2O1 (stereo in doubt; (-))
- IC50 ([2]; mda-mb-468): 410 nM

- Activity [3]: inactive
Compound: CCOC(=O)C[C@@H]1CC2=C(C(=O)c3ccccc3C2=O)[C@H](c2ccc(N)cc2)O1 (racemic)
